Data set [1] deals with T1, Melanin-concentrating hormone receptor 1 (Homo sapiens, UniProt Q99705). Description: Displacement of [125I]MCH from human MCH1 receptor expressed in CHO-K1 cells by scintillation counting. The format is cell-based. In a few lines: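 Membranes of CHO-K1 cells stably expressing human MCH1R incubated with [125I]-MCH and compound in 50 mM Tris, 10 mM MgCl2, 2 mM EDTA, bacitracin, 0.2% BSA, pH 7.4, 2 h at room temperature. Bound label collected by filtration onto GF/C filters and counted by scintillation. Non-specific binding defined with 1 µM unlabeled MCH. IC50 reported as mean of at least two experiments.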
T1 sequence (Q99705 whole entry): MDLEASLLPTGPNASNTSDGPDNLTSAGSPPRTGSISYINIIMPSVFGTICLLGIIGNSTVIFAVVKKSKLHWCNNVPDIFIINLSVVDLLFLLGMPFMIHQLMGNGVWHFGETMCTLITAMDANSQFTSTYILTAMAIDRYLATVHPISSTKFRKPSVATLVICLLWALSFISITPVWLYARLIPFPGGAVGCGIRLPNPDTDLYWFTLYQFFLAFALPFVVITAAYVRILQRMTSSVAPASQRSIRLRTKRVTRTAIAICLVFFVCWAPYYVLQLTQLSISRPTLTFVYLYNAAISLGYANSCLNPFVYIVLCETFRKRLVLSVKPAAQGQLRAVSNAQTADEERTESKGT
A general note: In a radioligand displacement assay an active substance lowers the binding of a labelled ligand.

A short description of data set [2]: Intrinsic clearance in rat hepatocytes. Type of data set: ADME, cell-based, Liver, Hepatocyte.
The target of data set [3] is T1, Melanin-concentrating hormone receptor 1. Description: Antagonist activity at human MCH1 receptor expressed in CHO-K1 cells assessed as inhibition of MCH-induced intracellular calcium mobilization by FLIPR assay. The format is functional, cell-based. In a few lines: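 CHO-K1 cells stably expressing human MCH1R, seeded at 3.0 × 10^4 per well and grown 24 h in DMEM/10% FBS with G418. Cells loaded with Fluo-4 AM plus 2.5 mM probenecid for 1 h at 37 °C, then washed into HBSS/20 mM Hepes/0.5% BSA/2.5 mM probenecid, pH 7.4. Compound added 5 min before MCH; Ca2+ mobilization read on FLIPR. IC50 is mean of ≥2 experiments.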
On the technique in general: A change in cytosolic calcium serves as a functional read-out for many receptors and channels.

For data set [4], the system named is Rattus norvegicus. Description: Antiobese activity in high fat fed Sprague-Dawley rat assessed as suppression of […] food intake at 30 mg/kg, po. Type of data set: functional. In a few lines:
(§1)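 Male SD rats with a 26-gauge guide cannula in the third ventricle, used after ≥1 week recovery. Rats fed high-fat diet ~3 h, then given compound (10 or 30 mg/kg) or vehicle orally. 1 h later MCH (5 µg/head in artificial CSF) was injected ICV, 1 h before dark onset. Food intake measured over 2 h; 15–20 rats per group, versus vehicle/MCH group.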

Data set [5] can be described thus: Oral bioavailability in rat at 3 mg/kg. Type of data set: ADME, organism-based. The following applies: in vivo. In a few lines:
(§2)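 Rats dosed at 1 mg/kg IV and 3 mg/kg PO. Clearance, volume of distribution, half-life and oral bioavailability derived from these dosings; mean values, n = 3.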

Data set [6] is described as follows: Plasma concentration in rat at 30 mg/kg, po after 2 hrs. The format is ADME, organism-based. Further details: dose 30 mg/kg, route oral. The essentials:
(§3)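 Rats given 30 mg/kg PO; plasma and brain levels determined 2 h post-dose, with brain/plasma ratio taken from these. Mean values, n = 3.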

Data set [7] can be described thus: Volume of distribution in rat at 1 mg/kg, iv and 3 mg/kg, po. The format is ADME, organism-based. The note with it: in vivo. The essentials:
as §2

A short description of data set [8]: Clearance in rat at 1 mg/kg, iv and 3 mg/kg, po. Type of data set: ADME, organism-based. The note with it: in vivo. The essentials: as §2
The test system of the next data set is Brain. Kind of data set: Drug level in rat brain at 30 mg/kg, po after 2 hrs. The note with it: in vivo. The arrangement: dose 30 mg/kg, route oral. The format is ADME, organism-based. In a few lines:
as §3

The nature of data set [9]: Half life in rat at 1 mg/kg, iv and 3 mg/kg, po. Type of data set: ADME, organism-based. The note with it: in vivo. In a few lines:
as §2

Data set [10] can be described thus: Ratio of drug level from brain to plasma in rat at 30 mg/kg, po after 2 hrs. The format is ADME, organism-based. The note with it: brain and plasma, read-out: BPR. Further details: dose 30 mg/kg, route oral. In a few lines: as §3
Data set [11] has as its system Rattus norvegicus. Description: Antiobese activity in high fat fed Sprague-Dawley rat assessed as suppression of […] food intake at 10 mg/kg, po. The format is functional. The essentials:
as §1

Each structure is given as a SMILES string. Bounds are passed on as bounds.

Take `CC(C)N(C)c1ccc2cc(NC(=O)CCc3ccc(C(F)(F)F)cc3)cnc2n1`: the IC50 in data set [1] was determined as 365 nM.
In [1], `CC(C)N(C)c1nc2ccc(NC(=O)c3ccc(-c4ccccc4)nc3)cc2[nH]1` came in with a 50% inhibitory concentration (IC50) of 8.8 nM. In data set [2], the CLint scaled amounted to 12 mL/min/kg.
On to `CN(c1nc2ccc(NC(=O)CCc3ccc(C(F)(F)F)cc3)cc2[nH]1)C1CC1`, for which the IC50 in data set [1] was found to be 24 nM.
Regarding `CN(C)c1nc2ccc(NC(=O)CCc3ccc(C(F)(F)F)cc3)cc2[nH]1`, in [1], the IC50 worked out at 12 nM.
As to `CN(c1nc2ccc(NC(=O)CCc3ccc(C(F)(F)F)cc3)cc2[nH]1)C1CCCCC1`, the results for the half-maximal inhibitory concentration (IC50) in [1] and in data set [3] were 6.7 nM and 27 nM, respectively.
Turning to `CCN(c1nc2ccc(NC(=O)CCc3ccc(C(F)(F)F)cc3)cc2[nH]1)C1CCCCC1`, the IC50 in data set [1] was found to be 135 nM.
The molecule `O=C(CCc1ccc(C(F)(F)F)cc1)Nc1ccc2nc(N3CCOCC3)[nH]c2c1` returned an IC50 in data set [1] of 428 nM.
Take `CC(C)N(C)c1nc2ccc(NC(=O)CCc3ccc(C(F)(F)F)cn3)cc2[nH]1`: the IC50 in data set [1] is 41 nM.
In data set [1], `CN1CCC(N(C)c2nc3ccc(NC(=O)CCc4ccc(C(F)(F)F)cc4)cc3[nH]2)CC1` displayed an IC50 of 23 nM.
As to `CC(C)N(C)c1nc2ccc(NC(=O)CCc3ccc(C(F)(F)F)cc3)cc2[nH]1`, the IC50 in data set [1] stood at 5.9 nM; in [3] it was 21 nM. For the same molecule, the CLint scaled in data set [2] is 32 mL/min/kg.
For `CC(C)N(C)c1nc2ccc(NC(=O)CCc3ccc(C(F)(F)F)cc3)cc2s1`, the IC50 in data set [1] is more than 750 nM.
Take `CC(=O)N1CCC(N(C)c2nc3ccc(NC(=O)CCc4ccc(C(F)(F)F)cc4)cc3[nH]2)C1` (centres undefined): the IC50 in [1] was 30 nM.
Turning to `CC(C)N(C)c1nc2ccc(NC(=O)c3ncc(-c4ccc(F)cc4)cn3)cc2[nH]1`, the IC50 in [1] turned out to be 15 nM. Besides, the CLint scaled in data set [2] amounted to 9 mL/min/kg.
In [1], `CC(C)N(C)c1nc2ccc(NC(=O)c3ccc(-c4ccc(C(F)(F)F)cn4)cc3)cc2[nH]1` registered an IC50 of 3.1 nM. The CLint scaled in data set [2] stood at 16 mL/min/kg.
With `CCN(C)c1nc2ccc(NC(=O)CCc3ccc(C(F)(F)F)cc3)cc2[nH]1`, the IC50 in [1] was determined as 19 nM.
With `CC(C)N(C)c1nc2ccc(NC(=O)c3ccc(-c4ccc(F)cc4)nc3)cc2[nH]1`, the IC50 in [1] turned out to be 5.5 nM. Moreover, in data set [2], the CLint scaled is 8 mL/min/kg.
The molecule `CN(c1nc2ccc(NC(=O)CCc3ccc(C(F)(F)F)cc3)cc2[nH]1)C1CCOC1` (centres undefined) showed an IC50 in [1] of 27 nM.
Take `CN(c1nc2ccc(NC(=O)CCc3ccc(C(F)(F)F)cc3)cc2[nH]1)C1CCCC1`: the IC50 in data set [1] is 4 nM; in data set [3], 22 nM.
As to `CC(C)N(C)c1nc2ccc(NC(=O)c3cnc(-c4ccc(F)cc4)cn3)cc2[nH]1`, the Activity in the data set with Rattus norvegicus [4] came out at 72%; with Rattus norvegicus [11] it was 32%. The same molecule yielded a bioavailability in data set [5] of 35%. For the same molecule, the concentration at 2 h in data set [6] worked out at 3.9 µM. The Vd in [7] worked out at 1.2 L/kg. Moreover, the clearance in [8] is 11 mL/min/kg. Besides, the Drug uptake in the data set on Brain is on record as 1.4 nmol/g. The IC50 in [1] came out at 2.7 nM. In [9], the half-life was 2.3 h. Moreover, the Kp at 2 h in data set [10] was 0.36. Further, the CLint scaled in data set [2] stood at 10 mL/min/kg.
Consider `CC(C)N(C)c1ccc2nc(NC(=O)CCc3ccc(C(F)(F)F)cc3)ccc2n1`, for which the IC50 in data set [1] was determined as 375 nM.
`CC(C)N(C)c1nc2ccc(NC(=O)c3cncc(-c4ccc(F)cc4)c3)cc2[nH]1`: the IC50 in [1] was found to be 900 nM.

For orientation: IC50 means the concentration at which inhibition is half-maximal. What is called CLint scaled is the rate of metabolic loss divided by the concentration. Lower therefore signals greater metabolic stability. For orientation: bioavailability means dose-corrected exposure relative to a reference, in per cent. The half-life is the time in which the quantity being followed falls by half.

Source of the values: ChEMBL document CHEMBL1136956, “Identification of 2-aminobenzimidazoles as potent melanin-concentrating hormone 1-receptor (MCH1R) antagonists” (Bioorg Med Chem Lett, 2009).
